# Source: ChEMBL document CHEMBL1157795, “Structure-activity relationship of an ozonide carboxylic acid (OZ78) against Fasciola hepatica” (2010)
# Active and inactive are the calls of the source. The calls are words filed in the database; no cut-off is given here.
# Tests used:
# Fasciola hepatica [1] = assay: Antiparasitic activity against Fasciola hepatica infected in rat assessed as reduction in worm burden at 100 mg/kg, po administered as single dose measured after 6 days post treatment; format: functional; design: scale not given: the % may be the effect or the level left
# Outline: (§1)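 Female Wistar rats (~100 g) infected with ~20 F. hepatica metacercariae each; at 8 weeks post-infection given a single 100 mg/kg oral dose as suspension in 7% (v/v) Tween 80 / 3% (v/v) EtOH. Killed by CO2 on day 6 post-treatment; adult flukes recovered from bile ducts and livers. Mean total worm burden compared with untreated controls; cures scored; Kruskal-Wallis test, 5% level.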
# Fasciola hepatica [2] = assay: Antiparasitic activity against Fasciola hepatica infected in rat assessed as induction of cure at 100 mg/kg, po administered as single dose measured after 6 days post; format: functional, organism-based; design: dose 100 mg/kg; outline: as §1
# Fasciola hepatica [3] = assay: Antiparasitic activity against Fasciola hepatica infected in rat assessed as reduction in worm burden at 50 mg/kg, po administered as single dose measured after 6 days post treatment; format: functional; design: scale not given: the % may be the effect or the level left
# Outline: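 Female Wistar rats (~100 g), each infected with ~20 F. hepatica metacercariae, dosed orally once at 8 weeks post-infection with 50 mg/kg suspended in 7% (v/v) Tween 80 plus 3% (v/v) EtOH. Day 6 after treatment: CO2 sacrifice, adult flukes counted from bile ducts and liver. Worm burden reduction versus untreated control rats (mean totals); Kruskal-Wallis significance.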
SMILES,Activity (Fasciola hepatica [1]) [%],Activity (Fasciola hepatica [2]),Activity (Fasciola hepatica [3]) [%]
CS(=O)(=O)NC(=O)C[C@H]1CC[C@]2(CC1)OO[C@]1(O2)C2CC3CC(C2)CC1C3,100,Active,
NC(=O)C[C@H]1CC[C@]2(CC1)OO[C@]1(O2)C2CC3CC(C2)CC1C3,7,inactive,
CCOC(=O)C[C@H]1CC[C@]2(CC1)OO[C@]1(O2)C2CC3CC(C2)CC1C3,,,36
O=C(O)C[C@H]1CC[C@]2(CC1)OO[C@]1(O2)C2CC3CC(C2)CC1C3,100,Active,
O=C([O-])CN1CC[C@]2(CC1)OO[C@]1(O2)C2CC3CC(C2)CC1C3.[Na+],0,inactive,
O=C(C[C@H]1CC[C@]2(CC1)OO[C@]1(O2)C2CC3CC(C2)CC1C3)NCCS(=O)(=O)[O-].[Na+],0,inactive,
O=C(O)C(C(=O)O)[C@H]1CC[C@]2(CC1)OO[C@]1(O2)C2CC3CC(C2)CC1C3,0,inactive,
O=C(O)C[C@H]1CC[C@]2(CC1)OO[C@]1(O2)C2CC3CC1CC(C2)C3F (some centres not stated),76,,
O=C(O)C(=O)NC[C@H]1CC[C@]2(CC1)OO[C@]1(O2)C2CC3CC(C2)CC1C3,14,inactive,
O=C(O)C[C@H]1CC[C@@]2(CC1)OO[C@@]1(O2)C2CC3CC(C2)CC1C3,95,,
O=C(O)C[C@H]1CC[C@]2(CC1)OO[C@]1(O2)C2CC3CC1C[C@@](F)(C3)C2,80,,
C[C@H]1[C@H](OC(=O)CCC(=O)O)O[C@@H]2O[C@@]3(C)CC[C@H]4[C@H](C)CC[C@@H]1[C@@]24OO3 [ARTESUNATE],30,,
O=C(O)C[C@H]1CC[C@]2(CC1)OO[C@@]1(CCCCC1)O2,0,inactive,
O=C(O)C[C@H]1CC[C@]2(CC1)OC[C@]1(O2)C2CC3CC(C2)CC1C3,0,inactive,
O=C(O)C[C@H]1CC[C@@]2(CC1)C[C@@]1(OO2)C2CC3CC(C2)CC1C3,7,inactive,
O=C(O)C[C@@H]1CCC[C@]2(C1)OOC1(O2)C2CC3CC(C2)CC1C3 (relative stereo),90,,
O=C(O)C[C@H]1CCCC[C@@]12OOC1(O2)C2CC3CC(C2)CC1C3 (some centres not stated),46,inactive,
COC(=O)C[C@H]1CC[C@]2(CC1)OO[C@]1(O2)C2CC3CC(C2)CC1C3,99,,
O=C(O)CC[C@H]1CC[C@]2(CC1)OO[C@]1(O2)C2CC3CC(C2)CC1C3,14,inactive,
O=C(O)C[C@H]1CC[C@]2(CC1)OO[C@]1(O2)C2CCCC1CCC2,51,inactive,
N=C(N)NC(=O)C[C@H]1CC[C@]2(CC1)OO[C@]1(O2)C2CC3CC(C2)CC1C3,0,inactive,
O=C(O)[C@H]1CC[C@]2(CC1)OO[C@]1(O2)C2CC3CC(C2)CC1C3,52,,
O=C(O)CNC(=O)C[C@H]1CC[C@]2(CC1)OO[C@]1(O2)C2CC3CC(C2)CC1C3,86,,
O=C(C[C@H]1CC[C@]2(CC1)OO[C@]1(O2)C2CC3CC(C2)CC1C3)N1CCNCC1,0,inactive,
O=C(C[C@H]1CC[C@]2(CC1)OO[C@]1(O2)C2CC3CC(C2)CC1C3)NO,34,inactive,
CCOP(=O)([O-])C[C@H]1CC[C@]2(CC1)OO[C@]1(O2)C2CC3CC(C2)CC1C3.[K+],16,inactive,
O=C(O)C[C@H]1CC[C@]2(CC1)OO[C@]1(O2)C2CC3CC1CC(C2)C3(F)F,80,inactive,
NNC(=O)C[C@H]1CC[C@]2(CC1)OO[C@]1(O2)C2CC3CC(C2)CC1C3,12,inactive,
